From ChEMBL document CHEMBL1154748, “4-Pyridylanilinothiazoles that selectively target von Hippel-Lindau deficient renal cell carcinoma cells by inducing autophagic cell death” (2010)
Active and inactive are the calls of the source. No cut-off for these calls is given here.

Columns and labels:
[1] = Growth inhibition of VHL-null human RCC4 cells after 4 days by XTT assay; type: functional; conditions: RCC4, 96 h
How it was run: (§1)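 XTT read-out: 5000 cells/well plated, vehicle or drug added next day, 4-day exposure. Then phenol red-free medium with 0.3 mg/mL XTT, 20% FCS and 2.65 μg/mL N-methyldibenzopyrazine methyl sulfate, 1-2 h at 37 °C, absorbance at 450 nm. GI50 by linear interpolation; single determinations in triplicate. Ratio is the intraexperiment RCC4-VHL GI50 / RCC4 GI50.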

[2] = Ratio of IC50 for human RCC4-VHL cells to IC50 for VHL-null human RCC4 cells; type: functional; how it was run: as §1
[3] = system: RCC4; test: Induction of autophagy in VHL-null human RCC4 cells assessed as intracytoplasmic vacuoles at 5 uM after 24 h

SMILES | GI50 [1] [µM] | RatioGI50 [2] | Activity [3]
Clc1cccc(Nc2nc(-c3ccncc3)cs2)c1 | 3 | 5 | 
Cc1cccc(Nc2nc(-c3ccnc(F)c3)cs2)c1 | 4.5 | >8.9 | 
OCc1sc(Nc2ccc3c(c2)CCC3)nc1-c1ccncc1 | 6.8 | 1.4 | 
Fc1ccc(Nc2nc(-c3ccncc3)cs2)cc1 | 6 | >7 | 
C#Cc1cnccc1-c1csc(Nc2cccc(C)c2)n1 | 1.35 | 4.4 | 
CCOC(=O)c1sc(Nc2cccc(C)c2)nc1-c1ccncc1 | > 40 |  | 
Cc1cccc(Nc2nc(-c3cc[n+]([O-])cc3)cs2)c1 | > 40 |  | 
Cc1sc(Nc2ccc3c(c2)CCC3)nc1-c1ccncc1 | 12 | 1.5 | 
Cc1cccc(Nc2nc(-c3ccncc3)c(C(N)=O)s2)c1 | 19.2 | >2 | 
Clc1ccc(Nc2nc(-c3ccncc3)cs2)cc1Cl | 13.5 | >3 | 
Cc1cccc(N(CCO)c2nc(-c3ccncc3)cs2)c1 | > 40 |  | 
COc1cccc(Nc2nc(-c3ccncc3)cs2)c1 | 3 | 17 | 
Oc1ccc(Nc2nc(-c3cccnc3)cs2)cc1 | > 40 |  | 
COc1ccc(C(=O)Nc2nc(-c3ccncc3)cs2)cc1 | > 40 |  | 
CN(C)CCc1ccc(Nc2nc(-c3ccncc3)cs2)cc1 | 50 | 1.2 | 
Oc1ccccc1Nc1nc(-c2ccncc2)cs1 | 12.8 | >3.1 | 
Cc1ccc(C(=O)Nc2nc(-c3ccncc3)cs2)cc1 | > 40 |  | 
N#Cc1cccc(Nc2nc(-c3ccncc3)cs2)c1 | > 40 |  | 
Brc1cccc(Nc2nc(-c3ccncc3)cs2)c1 | 12.4 | >3.2 | 
Cc1cccc(Nc2nc(-c3ccncc3)c(CCCN3CCOCC3)s2)c1 | 5.8 | 1.6 | 
Cc1cccc(Nc2nc(Cc3ccncc3)cs2)c1 | 20.3 | 24.4 | 
Oc1cccc(Nc2nc(-c3ccncc3)cs2)c1 | 28.5 | >3 | 
Cc1cccc(C)c1Nc1nc(-c2ccncc2)cs1 | > 40 |  | 
Cc1cccc(Nc2nc(-c3ccncc3)c(C(=O)NCCCN3CCOCC3)s2)c1 | > 40 |  | 
Cc1cccc(Nc2nc(-c3ccncc3)c(CN3CCOCC3)s2)c1 | 2.5 | 4.8 | 
FC(F)(F)c1cccc(Nc2nc(-c3ccncc3)cs2)c1 | > 40 |  | 

SMILES | GI50 [1] [µM] | RatioGI50 [2] | Activity [3]
COc1ccc(Nc2nc(-c3ccncc3)cs2)cc1 | 14 | 3.6 | 
Cc1cccc(Nc2nc(-c3ccncc3[N+](=O)[O-])cs2)c1 | 8.2 | 4.1 | 
Cc1cccc(Nc2nc(-c3cccnc3)cs2)c1 | > 40 |  | 
FC(F)(F)c1ccccc1Nc1nc(-c2ccncc2)cs1 | > 40 |  | 
CCN(c1cccc(C)c1)c1nc(-c2ccncc2)cs1 | 40 | 0.6 | 
Cc1cc(Nc2nc(-c3ccncc3)cs2)ccc1O | 70 | 2.3 | 
COc1ccc(Nc2nc(-c3ccncc3)cs2)cc1OC | 24 | 1.9 | 
Cc1ccc(Nc2nc(-c3ccncc3)cs2)cc1C | 6.5 | 6.4 | 
CCN(CC)Cc1sc(Nc2cccc(C)c2)nc1-c1ccncc1 | 13 | 1.4 | 
N#Cc1ccc(Nc2nc(-c3ccncc3)cs2)cc1 | > 40 |  | 
COc1ccccc1Nc1nc(-c2ccncc2)cs1 | 33.4 | >1.2 | 
c1cc(-c2csc(Nc3ccc4c(c3)CCC4)n2)ccn1 | 2 | 10 | Active
OCc1sc(Nc2ccccc2)nc1-c1ccncc1 | 30 | >1.3 | 
c1cc(-c2csc(Nc3ccc4c(c3)OCO4)n2)ccn1 | > 40 |  | 
Cc1cccc(Nc2nc(-c3ccncc3)c(CCCO)s2)c1 | 3.6 | 3.7 | 
O=C(Nc1nc(-c2ccncc2)cs1)c1ccccc1 | > 40 |  | 
CCc1cc(-c2csc(Nc3cccc(C)c3)n2)ccn1 | 6.4 | >6.3 | 
Cc1cccc(Nc2nc(-c3ccncc3)c(C=O)s2)c1 | 15 |  | 
C#Cc1cc(-c2csc(Nc3cccc(C)c3)n2)ccn1 | 17.8 | >2.2 | 
Cc1ccc(Nc2nc(-c3ccncc3)c(CO)s2)cc1 | 14 | 1.2 | 
Cc1cccc(Nc2nc(-c3cc(Cl)nc(Cl)c3)cs2)c1 | 15 | 2.3 | 
Cc1cccc(Nc2nc(-c3ccncc3)c(C(=O)NCCN(C)C)s2)c1 | > 40 |  | 
CC(=O)Nc1cnccc1-c1csc(Nc2cccc(C)c2)n1 | 33.3 | 1 | 
Cc1cccc(Nc2nc(-c3ccncc3)c(CN3CCCCC3)s2)c1 | 13 | 1.9 | 
OCCc1ccc(Nc2nc(-c3ccncc3)cs2)cc1 | 5 | 16 | 
Clc1ccccc1Nc1nc(-c2ccncc2)cs1 | 27.6 | >1.4 | 

SMILES | GI50 [1] [µM] | RatioGI50 [2] | Activity [3]
CCc1cnccc1-c1csc(Nc2cccc(C)c2)n1 | 6.2 | 2.8 | 
Cc1cccc(CNc2nc(-c3ccncc3)cs2)c1 | > 40 |  | 
Fc1ccccc1Nc1nc(-c2ccncc2)cs1 | 14.3 | >2.8 | 
Cc1cccc(C(=O)Nc2nc(-c3ccncc3)cs2)c1 | > 40 |  | 
O=[N+]([O-])c1ccccc1Nc1nc(-c2ccncc2)cs1 | > 40 |  | 
COCC#Cc1cnccc1-c1csc(Nc2cccc(C)c2)n1 | 0.62 | 45 | Active
c1ccc(Nc2nc(-c3cccnc3)cs2)cc1 | > 40 |  | 
Cc1cccc(Nc2nc(-c3ccncc3Br)cs2)c1 | 3.9 | >10 | 
Cc1ccc(Nc2nc(-c3ccncc3)cs2)cc1 | 2.5 | 20 | 
CCc1cccc(Nc2nc(-c3ccncc3)cs2)c1 | 2.5 | 9.6 | 
Oc1ccc(Nc2nc(-c3ccncc3)cs2)cc1 | 5.3 | 8 | 
CCOC(=O)c1sc(Nc2ccc3c(c2)CCC3)nc1-c1ccncc1 | > 40 |  | 
Cc1cc(C)cc(Nc2nc(-c3ccncc3)cs2)c1 | 4.5 | >9 | 
CC(=O)c1ccc(-c2cnccc2-c2csc(Nc3cccc(C)c3)n2)cc1 | 3.9 | 9 | 
Clc1ccc(Nc2nc(-c3ccncc3)cs2)cc1 | 38 | >2 | 
Cc1ccccc1Nc1nc(-c2ccncc2)cs1 | > 40 |  | 
Cc1ccc(Nc2nc(-c3ccncc3)cs2)cc1O | 12 | 4.6 | 
Cc1cccc(Nc2nc(-c3ccnc(CCCO)c3)cs2)c1 | 5.2 | >7.7 | 
Oc1ccc(Nc2nc(-c3ccccn3)cs2)cc1 | 36 | 0.7 | 
COC(=O)/C=C/c1sc(Nc2cccc(C)c2)nc1-c1ccncc1 | 2.5 | 2.8 | 
Fc1cccc(F)c1Nc1nc(-c2ccncc2)cs1 | > 40 |  | 
Cc1cccc(Nc2nc(-c3ccccn3)cs2)c1 | 37 | 0.9 | 
O=[N+]([O-])c1ccc(Nc2nc(-c3ccncc3)cs2)cc1 | > 40 |  | 
Cc1cccc(Nc2nc(Cc3cccnc3)cs2)c1 | > 40 |  | 
Cc1cccc(Nc2nc(-c3ccncc3F)cs2)c1 | 2 | >20 | 
Cc1cccc(Nc2nc(-c3ccncc3)c(CN(C)C)s2)c1 | 16 | 2.3 | 

SMILES | GI50 [1] [µM] | RatioGI50 [2] | Activity [3]
Cc1cccc(Nc2nc(-c3ccncc3C)cs2)c1 | 5.2 | >7.7 | 
COc1cc(Nc2nc(-c3ccncc3)cs2)cc(OC)c1OC | > 40 |  | 
Cc1cccc(Nc2nc(-c3ccncc3)c(C(=O)N(C)C)s2)c1 | 16 | >2.5 | 
COc1cc(Nc2nc(-c3ccncc3)cs2)cc(OC)c1 | > 40 |  | 
Cc1cccc(Nc2nc(-c3ccnc(Br)c3)cs2)c1 | 2 | 4.3 | 
Cc1cccc(Nc2nc(-c3ccncc3N)cs2)c1 | > 40 |  | 
Fc1cccc(Nc2nc(-c3ccncc3)cs2)c1 | > 40 |  | 
FC(F)(F)c1ccc(Nc2nc(-c3ccncc3)cs2)cc1 | > 40 |  | 
c1ccc(Nc2nc(-c3ccccn3)cs2)cc1 | 35.1 | 0.9 | 
O=[N+]([O-])c1cccc(Nc2nc(-c3ccncc3)cs2)c1 | > 40 |  | 
c1ccc(Nc2nc(-c3ccncc3)cs2)cc1 | 7 | >10 | 
Cc1cccc(Nc2nc(-c3ccncc3CCCO)cs2)c1 | 6.8 | >5.9 | 
Cc1cccc(Nc2nc(-c3ccncc3)cs2)c1 | 2.1 | 19 | 
CC(C)(C)c1cccc(Nc2nc(-c3ccncc3)cs2)c1 | > 40 |  | 
Cc1cccc(Nc2nc(-c3ccnc(Cl)c3)cs2)c1 | 2.2 | 3.8 | 
Cc1cccc(Nc2nc(-c3ccncc3)c(C)s2)c1 | 10 | >4 | 
Cc1cccc(Nc2nc(-c3ccnc(C)c3)cs2)c1 | > 40 |  | 
CC(C)c1cccc(Nc2nc(-c3ccncc3)cs2)c1 | 17 | 1.4 | 
Cc1cccc(Nc2nc(-c3ccnc(C#CCO)c3)cs2)c1 | 9.3 | 1.6 | 
CN(C)CCOc1ccc(Nc2nc(-c3ccncc3)cs2)cc1 | 60 | 1.3 | 
COC(=O)CCc1sc(Nc2cccc(C)c2)nc1-c1ccncc1 | > 40 |  | 
COc1cc(-c2csc(Nc3cccc(C)c3)n2)ccn1 | 28.7 | 1.2 | 
Cc1cccc(N(C)c2nc(-c3ccncc3)cs2)c1 | 28 | 0.6 | 
Cc1cccc(Nc2nc(-c3ccncc3)c(CO)s2)c1 | 7 | 2.4 | 
